Legend:
[1] = system: Rattus norvegicus; assay: Inhibition of hind limb tonus was tested by maximal metrazole seizure test after 1 hr of peroral administration of compound; assay type: functional; conditions: Hindlimb, po
[2] = Protective index (rat) was from the ratio of plasma concentration at which side effects occur by plasma concentration at which anticonvulsant activity occur.; assay type: functional
Outline: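 Rat plasma drug concentration at rotorod impairment was divided by the plasma concentration at MES anticonvulsant activity. Both were measured by HPLC-UV in plasma from dosed rats.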

[3] = system: Mus musculus; assay: Inhibition of hind limb tonus was tested at time of peak effect by maximal electroshock test (MES) in mouse on intraperitoneal administration of compound; assay type: functional; conditions: Hindlimb, ip
Outline: (§1)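 Male BKW mice (LACA origin), 18-22 g, dosed ip or po with compound dissolved or suspended in 2% Tween 80 in distilled water. Readout was block of hind limb tonic seizure. ED50 was derived by probit analysis using the computerized Bliss method.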

[4] = system: Mus musculus; assay: Inhibition of hind limb tonus was tested by maximal metrazole seizure (MMS) test in mouse after 1 hr of peroral administration; assay type: functional; conditions: Hindlimb, po
Outline: (§2)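 Male BKW mice, 18-22 g, dosed orally with compound in 2% Tween 80/water. Metrazol 120 mg/kg ip was given 1 h after dosing. ED50 for block of hind limb tonic seizure was derived by Bliss probit analysis.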

[5] = system: Rattus norvegicus; assay: Inhibition of hind limb tonus was tested by maximal electroshock test (MES) in rat after 1 hr of peroral administration; assay type: functional; conditions: Hindlimb, po
[6] = system: Rattus norvegicus; assay: Inhibition of hind limb tonus was tested by maximal metrazole seizure test after 4 hr of peroral administration; assay type: functional; conditions: Hindlimb, po
[7] = system: Mus musculus; assay: Inhibition of hind limb tonus was tested by maximal electroshock test (MES) in mouse after 1 hr of peroral administration of compound; assay type: functional; conditions: Hindlimb, po; outline: as §1
[8] = system: Rattus norvegicus; assay: Inhibition of hind limb tonus was tested by maximal electroshock test (MES) in rat after 4 hr of peroral administration; assay type: functional; conditions: Hindlimb, po
[9] = system: Rattus norvegicus; assay: Inhibition of hind limb tonus was tested at time of peak effect by maximal electroshock test (MES) on intraperitoneal administration of compound in rats; assay type: functional; conditions: Hindlimb, ip
[10] = system: Mus musculus; assay: Anticonvulsant activity tested by maximal electroshock test (MES) in mouse after 1 hr of administration; assay type: functional; outline: as §1
[11] = system: Mus musculus; assay: Anticonvulsant activity tested by maximal metrazole seizure (MMS) test in mouse after 1 hr of administration; assay type: functional; outline: as §2
[12] = Neurotoxicity by performing a rotarod test in mouse after 1 hr of administration; assay type: toxicity, organism-based; conditions: in vivo
Outline: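 Male BKW mice, 18-22 g, were pre-trained on a rotorod turning at 16 rpm (3 cm drum). They were dosed ip or po in 2% Tween 80/water and tested at timed intervals. TD50, the dose at which 50% fell off the rod, was derived by probit analysis.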

[13] = system: Rattus norvegicus; assay: Maximum percent fall in mean arterial blood pressure was evaluated by injecting 100 mg/kg perorally in DOCA hypertensive rats; assay type: functional; conditions: route oral

| Compound | ED50 [10] [mg/kg] | ED50 [11] [mg/kg] | TD50 at 1 h [12] [mg/kg] | also measured |
| --- | --- | --- | --- | --- |
| NC(=O)N1c2ccccc2C=Cc2ccccc21 [CARBAMAZEPINE] | – | – | – | ED50 [1]: 3 mg/kg; PI [2]: 2.51; ED50 [3]: 6 mg/kg; ED50 [4]: 11 mg/kg; ED50 [5]: 4 mg/kg; ED50 [6]: 5 mg/kg; ED50 [7]: 20 mg/kg; ED50 [8]: 7 mg/kg; ED50 [9]: 2 mg/kg |
| CNN(c1nnc(-c2ccccc2C)s1)C(C)C.Cl | > 100 | > 100 | – | – |
| CC(C)N(N)c1nnc(-c2ccccc2Cl)s1 | 54 | > 100 | > 800 | – |
| CN(Nc1ccccc1)c1nnc(-c2ccccc2Cl)s1 | > 100 | > 100 | – | – |
| CC(C)NN(C)c1nnc(-c2ccccc2-c2ccccc2)s1.Cl | 55 | 66 | – | – |
| Cc1ccccc1-c1nnc(N(C)NC(C)C)s1.Cl | 35 | 38 | – | – |
| Cl.NNc1nnc(-c2ccccc2Cl)s1 | 70 | 25 | > 568 | Decrease in blood pressure [13]: 21% |
| NN(c1ccccc1)c1nnc(-c2ccccc2Cl)s1 | > 100 | > 100 | – | – |
| Cc1ccccc1-c1nnc(N(N)C(C)C)s1.Cl | 54 | 49 | – | – |
| CC(C)NNc1nnc(-c2ccccc2-c2ccccc2)s1 | 35 | 44 | – | – |
| CCCCCCOc1ccccc1-c1nnc(NNC(C)C)s1.Cl | > 100 | > 100 | – | – |
| Clc1ccccc1-c1nnc(NNC2CCCC2)s1 | > 100 | > 100 | – | – |
| CN(N)c1nnc(-c2ccccc2Cl)s1.Cl | 20 | 41 | 136 | – |
| CCCCN(N)c1nnc(-c2ccccc2C)s1.Cl | 119 | 60 | – | – |
| CN(NC1CCCC1)c1nnc(-c2ccccc2Cl)s1.Cl | 106 | > 100 | – | – |
| CN(N)c1nnc(CCc2ccccc2)s1.Cl | 51 | 49 | 317 | – |
| CN(N)c1nnc(-c2ccccc2Sc2ccccc2)s1.Cl | 43 | 27 | – | – |

| Compound | ED50 [10] [mg/kg] | ED50 [11] [mg/kg] | TD50 at 1 h [12] [mg/kg] | also measured |
| --- | --- | --- | --- | --- |
| CN(N)c1nnc(-c2cccc(Oc3ccccc3)c2)s1 | 100 | 111 | – | – |
| CC(C)N(N)c1nnc(-c2ccccc2-c2ccccc2)s1 | > 100 | > 100 | – | – |
| CN(C)N(C)c1nnc(-c2ccccc2Cl)s1.Cl | 53 | > 100 | 347 | – |
| Cl.NNc1nnc(-c2ccccc2-c2ccccc2)s1 | 28 | 33 | 627 | Decrease in blood pressure [13]: 18% |
| Cl.NN(c1nnc(-c2ccccc2Cl)s1)C1CCCCC1 | > 100 | > 100 | – | – |
| Cc1ccccc1-c1nnc(NNC2CCCC2)s1.Cl | > 100 | > 100 | – | – |
| Cc1ccccc1-c1nnc(N(C)NC2CCCC2)s1.Cl | 110 | 81 | – | – |
| NN(Cc1ccccc1)c1nnc(-c2ccccc2Cl)s1 | 186 | 143 | – | – |
| Clc1ccccc1-c1nnc(NNc2ccccc2)s1 | > 100 | > 200 | – | – |
| Cc1ccccc1-c1nnc(N(N)Cc2ccccc2)s1 | 27 | 44 | > 200 | – |
| CNN(C)c1nnc(-c2ccccc2-c2ccccc2)s1.Cl | ~100 | > 100 | – | – |
| CC(C)NNc1nnc(-c2ccccc2Cl)s1 | 50 | 50 | 200 | – |
| Cl.Clc1ccccc1-c1nnc(NNCc2ccccc2)s1 | > 100 | > 100 | – | – |
| Cc1ccccc1-c1nnc(N(C)N)s1.Cl | 75 | 41 | 108 | Decrease in blood pressure [13]: 29% |
| Cl.NNc1nnc(-c2ccc(-c3ccccc3)cc2)s1 | > 200 | – | – | – |
| CN(N)c1nnc(Cc2ccccc2)s1.Cl | 11 | 25 | 280 | – |

Source: ChEMBL document CHEMBL1123516, “Substituted 1,3,4-thiadiazoles with anticonvulsant activity. 1. Hydrazines” (J Med Chem, 1986)
